# Test results taken from ChEMBL document CHEMBL1122414, “Anilides related to substituted benzamides. Potential antipsychotic activity of N-(4-amino-5-chloro-2-methoxyphenyl)-1-(phenylmethyl)-4-piperidinecarboxamide” (1983).
# Columns and labels:
# [1] = test system: Mus musculus; assay: Antagonistic activity against apomorphine induced climbing in CD-1 mice, after oral administration; assay type: functional
# In short: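 Male CD-1 mice (20–25 g), usually four groups of five, dosed orally with graded doses or vehicle 30 min before submaximal apomorphine (1 mg/kg sc). Climbing scored 10, 20 and 30 min later (modified Protais method). ED50 with 95% confidence limits by Litchfield–Wilcoxon.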
# [2] = test system: Mus musculus; assay: Antagonistic activity against apomorphine induced climbing in CD-1 mice at 2 mg/kg after oral administration; assay type: functional
# In short: (§1)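 Male CD-1 mice (20–25 g), usually groups of five, given oral compound or vehicle 30 min before apomorphine 1 mg/kg sc. Climbing scored at 10, 20 and 30 min. Percent antagonism at the quoted dose.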
# [3] = test system: Rattus norvegicus; assay: Evaluation of prolactin levels in Hooded Lister rats after subcutaneous administration; conditions: sc
# [4] = test system: Rattus norvegicus; assay: Increase in intragastric pressure after subcutaneous administration to Wistar rats; 5-50
# [5] = test system: Rattus norvegicus; assay: Evaluation of HVA levels in striatum after subcutaneous administration to Hooded Lister rats; conditions: sc
# [6] = test system: Rattus norvegicus; assay: Evaluation of HVA levels in limbic system in Hooded Lister rats after subcutaneous administration; conditions: sc
# [7] = test system: Rattus norvegicus; assay: Antagonism of amphetamine induced syereotyped behavior after intraperitoneal administration to CD rats; conditions: ip
# [8] = test system: Rattus norvegicus; assay: Antagonistic activity against apomorphine induced delay in gastric emptying in Wistar rats, after subcutaneous administration; conditions: Stomach, sc
# [9] = test system: Rattus norvegicus; assay: Increase in intragastric pressure after subcutaneous administration to Wistar rats
# [10] = test system: Mus musculus; assay: Percent antagonistic activity against apomorphine induced climbing in CD-1 mice at 0.5 mg/kg after oral administration; assay type: functional; in short: as §1
SMILES,ED50 [1] [mg/kg],other results
COc1cc(N)c(Cl)cc1NC(=O)C1CCN(Cc2ccc(F)cc2)CC1,0.6,–
COc1cc(N)c(Cl)cc1NC(=O)C1CCN(Cc2ccsc2)CC1,3.4,–
CCCN1CCC(C(=O)Nc2cc(Cl)c(N)cc2OC)CC1,> 10,–
COc1cc(N)c(Cl)cc1NC(=O)C1CCN(Cc2cccc(F)c2)CC1,–,inhibition in vivo at 2 mg/kg [2]: 58%
COc1cc(N)c(Cl)cc1NC(=O)C1CCN(CC2CCCCCC2)CC1,> 10,–
CCOc1ccc(CN2CCC(C(=O)Nc3cc(Cl)c(N)cc3OC)CC2)cc1,6.3,–
COc1cc(N)c(Cl)cc1NC(=O)C1CCN(Cc2ccc3c(c2)OCO3)CC1,4.3,–
COc1cc(N)c(Cl)cc1NC(=O)C1CCN(CC2CCCC2)CC1,> 10,–
CCCCCCCN1CCC(C(=O)Nc2cc(Cl)c(N)cc2OC)CC1,> 10,–
COc1cc(N)c(Cl)cc1NC(=O)C1CCN(Cc2ccc(OCc3ccccc3)cc2)CC1,> 4,–
COc1cc(N)c(Cl)cc1NC(=O)C1CCN(Cc2ccccc2C)CC1,–,inhibition in vivo at 2 mg/kg [2]: 77%
CCN1CCC(C(=O)Nc2cc(Cl)c(N)cc2OC)CC1,> 10,–
COc1cc(N)c(Cl)cc1NC(=O)C1CCN(Cc2ccc(C)c(C)c2)CC1,> 8,–
COc1cc(N)c(Cl)cc1NC(=O)C1CCN(Cc2ccc(O)cc2)CC1,> 8,–
COc1cc(N)c(Cl)cc1NC(=O)C1CCN(Cc2cccc(C)c2)CC1,2.4,–
COc1cccc(CN2CCC(C(=O)Nc3cc(Cl)c(N)cc3OC)CC2)c1,> 4,–
COc1cc(N)c(Cl)cc1NC(=O)C1CCN(CC2CCC2)CC1,> 10,–
CCC(CC)CN1CCC(C(=O)Nc2cc(Cl)c(N)cc2OC)CC1,> 10,–
COc1cc(N)c(Cl)cc1NC(=O)C1CCN(Cc2ccccc2Cl)CC1,> 4,–

SMILES,ED50 [1] [mg/kg],other results
COc1cc(N)c(Cl)cc1NC(=O)C1CCN(Cc2ccccc2)CC1,0.5,ED50 [3]: 0.5 mg/kg; ED50 [4]: > 50 mg/kg; ED50 [5]: 0.4 mg/kg; ED50 [6]: 0.5 mg/kg; ED50 [7]: 0.25 mg/kg; ED50 [8]: > 50 mg/kg
COc1ccc(CN2CCC(C(=O)Nc3cc(Cl)c(N)cc3OC)CC2)cc1,0.9,–
COc1cc(N)c(Cl)cc1NC(=O)C1CCN(CC2CC2)CC1,> 10,–
COc1cc(N)c(Cl)cc1NC(=O)C1CCN(CC2CCCCC2)CC1,2.9,–
COc1cc(N)c(Cl)cc1C(=O)NC1CCN(Cc2ccccc2)CC1 [CLEBOPRIDE],0.7,lowest active dose [9]: 1 mg/kg; ED50 [3]: 0.14 mg/kg; ED50 [5]: 0.1 mg/kg; ED50 [6]: 0.2 mg/kg; ED50 [8]: 0.11 mg/kg
COc1cc(N)c(Cl)cc1NC(=O)C1CCN(Cc2ccccc2F)CC1,> 4,–
COc1cc(N)c(Cl)cc1NC(=O)C1CCN(Cc2cccs2)CC1,–,Inhibition [1]: 77%
COc1cc(N)c(Cl)cc1NC(=O)C1CCN(CCc2ccccc2)CC1,> 10,–
COc1cc(N)c(Cl)cc1NC(=O)C1CCN(Cc2cccc(C#N)c2)CC1,> 4,–
CCCCCCN1CCC(C(=O)Nc2cc(Cl)c(N)cc2OC)CC1,> 10,–
COc1cc(N)c(Cl)cc1NC(=O)C1CCN(C2CCCC2)CC1,> 10,–
COc1cc(N)c(Cl)cc1NC(=O)C1CCN(C/C=C/c2ccccc2)CC1,> 10,–
COc1cc(N)c(Cl)cc1NC(=O)C1CCN(Cc2ccc([N+](=O)[O-])cc2)CC1,> 4,–
COc1cc(N)c(Cl)cc1NC(=O)C1CCN(Cc2ccc(C)cc2)CC1,–,inhibition in vivo at 0.5 mg/kg [10]: 50%
COc1cc(N)c(Cl)cc1NC(=O)C1CCN(Cc2ccc(Cl)cc2)CC1,1.2,–
CCCCCN1CCC(C(=O)Nc2cc(Cl)c(N)cc2OC)CC1,> 10,–
COc1cc(N)c(Cl)cc1NC(=O)C1CCN(Cc2cccc(Cl)c2)CC1,> 4,–
CCCCN1CCC(C(=O)Nc2cc(Cl)c(N)cc2OC)CC1,> 10,–
